# Screens from PubChem BioAssay.
# An excerpt weighted towards active compounds, which were near 1.7% of everything screened.
# PLC-beta3 inh – PLC-beta3 (human) inhibition, primary screen; Q01970; Purified PLC-beta3, fluorogenic substrate, fluorescence; inhibition, % at 12.2 µM; 370,000 tested, 0.18% active; AID 720704; in the data active = inhibition above about 11%;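 note: 0% = median of compound wells on plate and 100% = full blocker control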
# Rpn11 inh – blocks the human proteasome subunit Rpn11; 360,000 tested, 0.59% active; AID 588493; inhibition, % at 20 µM; human 26S proteasome, Ub4-pepOG fluorescence polarization; 20S core pre-blocked with epoxomicin;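 active = inhibition at 20 µM, scaled to each plate's controls, above about 33%, limit read from the data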
# UCH37 inh – blocks the human deubiquitinase UCH37. Q9Y5K5. purified proteasome/UCH37, Ub-AMC cleavage fluorescence. inhibition, % (no concentration beside the values). 330,000 tested, 0.33% active. AID 588478;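 active = mean inhibition over replicate wells above about 20%, limit read from the data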;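 note: 0% = compound-free wells with enzyme and 100% = wells lacking proteasome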
# Target sequence (Q9Y5K5 whole entry, looked up): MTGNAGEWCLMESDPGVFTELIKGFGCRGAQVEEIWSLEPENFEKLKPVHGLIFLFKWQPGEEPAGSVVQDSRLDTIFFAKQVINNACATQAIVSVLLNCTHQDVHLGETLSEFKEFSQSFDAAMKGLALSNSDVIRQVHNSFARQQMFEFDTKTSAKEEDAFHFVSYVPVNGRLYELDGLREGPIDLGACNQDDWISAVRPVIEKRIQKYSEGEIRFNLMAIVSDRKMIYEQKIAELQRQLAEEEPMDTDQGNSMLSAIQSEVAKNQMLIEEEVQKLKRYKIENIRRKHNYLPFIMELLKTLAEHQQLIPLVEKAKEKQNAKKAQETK
#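 Material: Human UCH37 enzyme supplied as purified proteasome complex | Schedule: 30 min compound-proteasome preincubation then 25 min substrate reaction, room temperature | Detection: AMC fluorescence from Ub-AMC cleavage, excitation 355 nm, emission 460 nm | Benchmarks: Wells without proteasome as full block, compound-free enzyme plus substrate as uninhibited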
# PLC-gamma1 inh – inhibitors of human phospholipase C gamma1; P19174; purified PLC-gamma1, fluorogenic substrate, fluorescence; inhibition, % at 12.2 µM; 370,000 tested, 0.84% active; in the data active = inhibition above about 9.5%
# UCH37 confirm – UCH37 Ub-AMC cleavage inhibition, confirmed; shares compounds with UCH37 inh; Proteasome-bound UCH37, Ub-AMC cleavage fluorescence; AID 624100; inhibition, % at 20 µM; 480 tested, 27% active;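 active = average inhibition over replicates above about 50%, so the earlier screening hit is confirmed, limit read from the data; inactive = the rest, counted as false positives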;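 note: based on cleavage rate fitted by regression over a 30 min kinetic read; 0% = proteasome plus Ub-AMC and 100% = Ub-AMC without proteasome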
# * marks the source's active call; other numbers are inactive results; nt = no result given.
SMILES,PLC-beta3 inh,Rpn11 inh,UCH37 inh,PLC-gamma1 inh,UCH37 confirm
O=C(NCCc1ccccc1)C1CCC(=O)N(Cc2cccc(C(F)(F)F)c2)C1 (stereo not drawn),-7,0,4,5,nt
O=S(=O)(O)c1cc(O)c(N=Nc2ccc(O)cc2O)c2ccccc12,-5,-14,31*,2,51*
COc1ccc(N(CC(=O)Nc2cccc(C(=O)O)c2)S(=O)(=O)c2c(C)noc2C)cc1,8,-1,1,13*,nt
O=C(COC(=O)c1ccc([N+](=O)[O-])s1)NCCc1ccccc1,nt,-5,81*,nt,14
O=C1NC(=S)SC1=Cc1ccccc1Cl,-2,10,9,6,nt
Cc1nnc(NN=Cc2cccs2)[nH]c1=O,nt,nt,7,nt,nt
O=C(NC1(O)C(=O)c2ccccc2C1=O)c1ccccc1,5,13,84*,8,74*
CC[n+]1c(/C=C/c2c[nH]c3ccccc23)ccc2cc(C)ccc21,-196,nt,29*,-214,42
CCCCNC(=S)NN=Cc1sccc1C,nt,nt,1,nt,nt
Cc1csc(=NN=Cc2ccc(O)cc2)n1Cc1ccco1,nt,nt,1,nt,nt
O=C(COC(=O)c1ccc([N+](=O)[O-])s1)NNC(=O)c1ccccc1,nt,-7,80*,nt,19
Oc1ccccc1C=NNC(=S)NC1CC2CCC1C2 (stereo not drawn),nt,nt,-1,nt,nt
Cc1ccc(S(=O)(=O)Nc2nc(C)c(C(=O)NN=Cc3ccccc3)s2)cc1,nt,nt,-2,nt,nt
O=c1cc(-c2ccco2)nc(-c2cccs2)o1,-4,10,43*,-3,19
O=C(NCCN1CCOCC1)c1cccs1,1,5,-6,-2,nt
CCC(C)(C)c1ccc(OCCCC[n+]2ccc(C)cc2)c(C(C)(C)CC)c1,-6,nt,27*,0,21
NC(=O)COC(=O)c1ccc(Cl)c(S(=O)(=O)N(Cc2ccccc2)c2ccc(Cl)cc2)c1,-2,8,39*,5,-37
Cc1[nH]n(-c2ccccc2)c(=O)c1C(C[N+](=O)[O-])c1ccc(Br)cc1 (stereo not drawn),4,14,29*,3,-21
S=c1[nH]nc(-c2ccccc2)n1N=Cc1cccc(Br)c1,nt,nt,0,nt,nt
O=C(CCN1C(=O)/C(=C/c2cccs2)SC1=S)Nc1ccccn1,-1,nt,7,0,nt
CC(C)CN(C(=O)CCNC(=O)c1ccc([N+](=O)[O-])cc1)C1CCS(=O)(=O)C1 (stereo not drawn),11*,1,1,7,nt
Cc1ccc(C(=O)ONc2ccc(N=NC(=O)c3ccccc3O)cc2)cc1,1,nt,27*,0,31
OC(COc1ccc(-c2ccccc2)cc1)CN1CCOCC1 (stereo not drawn),nt,nt,5,nt,nt
CCCCCCCCCCCCCCCC[n+]1ccccc1,6,81*,79*,0,97*
CC(=O)C1=C(C)OC2(O)c3ccccc3C(=O)C12O (stereo not drawn),-7,7,77*,5,71*
SMILES,PLC-beta3 inh,Rpn11 inh,UCH37 inh,PLC-gamma1 inh,UCH37 confirm
Cc1ccccc1NC1=NS(=O)(=O)c2ccccc21,2,-3,4,2,nt
COc1cc(-c2cc(-c3ccccc3)nc(SCC(=O)O)c2C#N)cc(OC)c1OC,-264,3,-8,-188,nt
CCOC(=O)C1CCCc2c1[nH]c1c(C(N)=O)cccc21 (stereo not drawn),-23,1,53*,-17,-13
CCOc1ccc(OCCC(=O)Nc2ccc(F)cc2C)cc1,0,-2,0,-3,nt
CN(C)S(=O)(=O)c1ccc(C(=O)Nc2nnc(-c3cccs3)o2)cc1,0,-4,52*,2,3
CC(C)N=C1NN=C(c2cccs2)CS1,-4,2,4,-1,nt
c1ccc(Cn2cnc3ccccc32)cc1,7,-2,-2,3,nt
N/C(=N\OC(=O)c1ccc2c(c1)OCO2)c1ccc(Cl)cc1,6,-6,3,4,nt
CCCCOC(=O)c1ccc(NC(=O)Nc2ccc(OC)c(OC)c2)cc1,-3,5,38*,-1,-16
Cc1ccc(C(C(=O)NC2CCCC2)N(Cc2ccc3c(c2)OCO3)C(=O)Cc2cccs2)cc1 (stereo not drawn),0,1,36*,4,-13
CC1CCCC(C)N1N=Cc1ccccc1OC(F)F (stereo not drawn),nt,nt,2,nt,nt
O=C(NN=Cc1ccccn1)c1cc(-c2ccccc2)nc2ccccc12,nt,nt,2,nt,nt
